The source made the active and inactive calls. No cut-off for these calls is given here.
Columns and labels:
[1] = Ratio of half-life in pH 7.2 phosphate buffer to half-life in Sprague-Dawley rat intestinal homogenates; format: ADME, tissue-based; settings: tissue homogenate
[2] = Cmax in Beagle dog assessed as JBP485 level at 12 mg/kg equiv of JBP485 administered orally by UPLC-MS/MS analysis; format: ADME, organism-based, Canis lupus familiaris; set-up: dose 12 mg/kg, route oral; settings: in vivo, po
Procedure, shortened: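 Male beagle dogs, 2 years old, 8-10 kg, n=6. Single oral dose of 12 mg/kg (prodrug dosed as JBP485 equivalent) given in aqueous solution. Jugular venipuncture blood taken at 0.167-8 h into sodium heparin tubes. Plasma JBP485 measured by UPLC-MS/MS; AUC0-t and Cmax from the concentration-time profiles.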

Rattus norvegicus = experiment: Anti-hepatitis activity in ANIT-induced Sprague-Dawley rat model of liver injury assessed as reduction in serum alanine aminotransferase level at 3.125 to 25 mg/kg, po administered 30 mins prior to ANIT challenge and subsequent dosing at 8, 22, 32, and 46 hrs post ANIT challenge and measured 48 hrs post ANIT challenge; format: functional, organism-based
Procedure, shortened: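 ANIT (50 mg/kg ip, olive oil) cholestatic liver injury in male SD rats, 6 per group. Oral or ip dosing (UDCA 100 mg/kg po in CMC-Na) at 30 min before and 8, 22, 32 and 46 h after ANIT. Serum collected at 48 h from the abdominal aorta; ALT and AST activities measured with kits.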

[3] = Cmax in Sprague-Dawley rat assessed as JBP485 level at 100 mg/kg, po by LC-MS/MS analysis; format: ADME, organism-based; set-up: dose 100 mg/kg, route oral; settings: in vivo
Procedure, shortened: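 Male SD rats, 200-250 g, fasted 12 h with water, n=6. Oral dose of 12 mg/kg as JBP485 equivalent; dose-effect arms at 12 and 100 mg/kg. JBP485 given iv at 6 mg/kg as the reference. Jugular blood taken at 0.083-10 h. Plasma JBP485 by UPLC-MS/MS. Absolute F = (AUCpo×Div)/(AUCiv×Dpo)×100%, using AUC0-t.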

Compound | Ratio [1] | Cmax [2] [nM/ml] | Activity (Rattus norvegicus) | Cmax [3] [nM/ml]
CC(C)[C@H](N)C(=O)OC[C@@H]1NC(=O)[C@@H]2C[C@@H](O)CN2C1=O | 3 to 35 | 85.9 | Active | –
O=C1N[C@@H](CO)C(=O)N2C[C@H](O)C[C@@H]12 | – | – | – | 95.96

Reference: ChEMBL document CHEMBL4373712, “Bioactivatable Pseudotripeptidization of Cyclic Dipeptides To Increase the Affinity toward Oligopeptide Transporter 1 for Enhanced Oral Absorption: An Application to Cyclo(l-Hyp-l-Ser) (JBP485)” (J Med Chem, 2019)
